# RGS4 block – inhibitors of human RGS4; HEK293 M3R/RGS4 inducible, Fluo-4 calcium flux; active compounds read high; triggered by carbachol at its EC20; B-score at 10 µM; 310,000 tested, 0.45% active;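 active = B-score, a plate-corrected calcium signal, over three deviations above library mean, with baseline fluorescence within five deviations of library mean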;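 note: RGS4 expression induced by doxycycline in cells with stable M3 receptor; B-score is computed from the integrated fluorescence ratio over baseline after carbachol; higher B-score means a larger calcium signal and so more RGS4 inhibition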
# Target sequence (P49798 whole entry, looked up): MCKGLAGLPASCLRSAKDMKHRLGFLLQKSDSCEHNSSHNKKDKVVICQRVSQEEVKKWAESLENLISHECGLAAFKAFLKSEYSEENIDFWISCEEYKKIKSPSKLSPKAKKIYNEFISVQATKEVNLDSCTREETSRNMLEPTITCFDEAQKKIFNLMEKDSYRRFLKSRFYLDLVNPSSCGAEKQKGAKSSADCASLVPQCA
# RGS4 pot – potentiators or activators of RGS4; HEK293 M3R/inducible RGS4, carbachol calcium flux Fluo4; active compounds read low; B-score at 10 µM; 310,000 tested, 0.92% active; AID 463111;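 active = B-score of the integrated calcium signal more than 4 SD below the library mean, with starting fluorescence not abnormally high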;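 note: negative B-score means reduced calcium response which marks RGS4 activation or potentiation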
#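 Assay system: Inducible-RGS4 HEK293 cells carrying M3 receptor | Schedule: Compound preincubation 20 min at room temperature before agonist | Signal: Kinetic calcium fluorescence imaging with Fluo4-AM dye, 2 µM | Read-out basis: B score from integrated fluorescence ratio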
# MrgX1 allo act – allosterically activates human MrgX1 receptor signaling; 310,000 tested, 0.63% active; MrgX1-HEK293, Fluo-4 calcium flux, FDSS; active compounds read high; B-score at 10 µM;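 active = plate-corrected calcium response at least 3 library SD above typical, normal starting fluorescence, not activating the receptor alone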;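 note: compound read alongside a low EC10 to EC30 dose of BAM8-22 agonist; peak minus trough fluorescence over baseline measured at the second addition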
# Target sequence (Q96LB2 whole entry, looked up): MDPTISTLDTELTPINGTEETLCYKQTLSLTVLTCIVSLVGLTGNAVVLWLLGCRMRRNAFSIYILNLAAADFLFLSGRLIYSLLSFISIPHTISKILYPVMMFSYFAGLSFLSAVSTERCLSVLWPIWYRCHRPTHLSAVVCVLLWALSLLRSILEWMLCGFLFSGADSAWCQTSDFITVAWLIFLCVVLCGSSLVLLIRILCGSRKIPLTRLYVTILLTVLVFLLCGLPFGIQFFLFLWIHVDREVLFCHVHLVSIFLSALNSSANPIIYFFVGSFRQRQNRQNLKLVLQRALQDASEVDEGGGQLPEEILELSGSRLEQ
# MrgX1 ag – human MrgX1 receptor agonism, primary screen; Q96LB2; MrgX1-HEK293 cells, Fluo-4 calcium fluorescence, agonist mode; active compounds read high; B-score at 10 µM; 310,000 tested, 0.44% active; AID 588627;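 active = calcium response B-score plate-corrected fluorescence ratio at least 3 library SD, with starting fluorescence B-score inside 5 SD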
#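 Assay system: stable human MrgX1 HEK293 cell line. Quantity: 15,000 cells per well. Schedule: cells plated overnight, dye loaded 0.5 h 37 °C, 0.5 h room temperature. Detection: Fluo-4 NW calcium-flux fluorescence, kinetic read. Read-out basis: peak-minus-minimum fluorescence over baseline, converted to B scores. Control set: positive and negative control wells on each plate.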
# MrgX1 antagonist – blocks BAM8-22 activation of human MrgX1 receptor | Q96LB2 | MRGX1-HEK293 calcium flux, Fluo-4, BAM8-22 antagonism; active compounds read low | B-score at 10 µM | 310,000 tested, 1.3% active | AID 588676;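 active = calcium-response B-score plate-corrected more than 3 library SD below zero, starting fluorescence within 5 deviations, no agonist response on first addition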;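 note: peak minus trough fluorescence over baseline after final BAM8-22 challenge near maximal dose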
# RGS4 block valid – RGS4 inhibitor validation; shares compounds with RGS4 block; HEK293 M3R/RGS4, carbachol calcium Fluo-4 fluorescence; carbachol added at its EC20; 0 = buffer wells, 100 = carbachol control; calcium response, % at 10 µM; 1,700 tested, 65% active; AID 492999;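 active = duplicate-averaged calcium response above the buffer-only control mean plus 5 SD of those controls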;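 note: integrated fluorescence ratio F max minus min over baseline F0; higher response in RGS4-induced cells means RGS4 inhibition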
# RGS4 uninduced – non-induced cell nonspecific activity of RGS4 inhibitors | shares compounds with RGS4 block | HEK293 M3R non-induced, carbachol calcium Fluo-4; submaximal (EC20) carbachol stimulus; buffer wells 0%, carbachol control wells 100% | activity (percent), % at 10 µM | 1,900 tested, 20% active | AID 493000; call rule not given here;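 note: RGS4 induction absent so cells express M3R without RGS4; higher means more calcium signal and flags a non-specific hit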
# M3R basal Ca ctr – signal in non-induced cells without carbachol, RGS4 inhibitor counter-screen; shares compounds with RGS4 block; 1,900 tested, 22% active; AID 493001; HEK293 M3R/RGS4 non-induced, Fluo-4 calcium, no carbachol; normalised: buffer wells 0%, carbachol wells 100%; calcium response (agonist-mode artifact), % at 10 µM;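 active = duplicate-averaged calcium rise in uninduced cells above buffer wells' mean plus 5 SD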
# Starred values were filed as active, the others as inactive; i = inactive; · = no result shown. Sampled rows, rich in hits. Any-hit rate of the full collection: about 3.5%.
SMILES,RGS4 block,RGS4 pot,MrgX1 allo act,MrgX1 ag,MrgX1 antagonist,RGS4 block valid,RGS4 uninduced,M3R basal Ca ctr
Cc1ccc(S(=O)(=O)NCC(=O)N2CCN(S(=O)(=O)c3ccc(Cl)cc3)CC2)cc1C,i,i,i,i,i,·,·,·
CCOC(=O)Cc1csc(NS(=O)(=O)c2ccc3ccccc3c2)n1,i,i,i,i,i,·,·,·
CCOP(=O)(OCC)/C(C#N)=C/c1ccc([N+](=O)[O-])cc1,7.4*,i,i,i,i,14%*,i,i
COc1cccc(C(=O)Nc2nnc(S(=O)(=O)N(C)Cc3ccc(F)cc3)s2)c1,i,i,i,i,i,·,·,·
COc1ccc(OC)c(S(=O)(=O)N2CCCC(C(=O)N3CCCCCC3)C2)c1 (stereo not given),i,i,i,i,i,i,i,14%*
CC1CCCCN1Cc1c(O)ccc2c(=O)c(-c3nc4ccccc4s3)c(N)oc12 (stereo not given),12*,i,i,i,i,10%*,i,i
CCOC(=O)[C@@H]1[C@H]2COc3ccccc3[C@H]2N2C(=O)N(c3ccc(C(F)(F)F)cc3)C(=O)[C@]12C,i,i,i,i,i,i,i,i
CCOC(=O)/C(C#N)=C/c1cn(CCC(=O)O)nc1-c1cccc(Br)c1,i,i,i,i,i,·,i,i
Nc1nnc(SCC(=O)c2ccccc2)s1,i,i,i,i,i,·,·,·
COc1cc(C(=O)NNC(=O)c2cccn2C)cc(OC)c1OC,i,i,i,i,i,·,·,·
O=C(CC(SCCO)c1ccc([N+](=O)[O-])cc1)c1ccco1 (stereo not given),5.4*,i,i,i,i,11%*,i,i
Cc1ccc(CN2CCN(Cc3ccco3)CC2)cc1,i,i,i,i,i,·,·,·
COC(=O)c1cc(=O)n(CCc2ccc(OC)cc2)c(=Nc2ccc(F)c(Cl)c2)s1,i,i,i,i,i,i,i,19%*
CN1/C(=C\C=C(/C#N)C(=O)Nc2ccc(Cl)cc2)C(C)(C)c2ccccc21,i,i,i,i,i,·,·,·
Cc1nnc(NC(=O)CSc2nnc(CC(=O)Nc3ccccc3C)n2C)s1,i,i,i,i,i,·,·,·
Cn1c(=O)c2c(-c3ccccc3)n(-n3cnnc3)cc2n(C)c1=O,5.4*,i,i,i,i,11%*,i,i
O=Nc1c(O)n(Cc2ccc(Cl)c(Cl)c2)c2ccccc12,15*,i,i,i,i,16%*,39%*,i
CCN(c1ccccc1)S(=O)(=O)c1ccc2c(c1)N(C(C)=O)CCO2,i,i,i,i,i,·,·,·
Clc1ccc(C2=Nn3c(nnc3-c3n[nH]c4c3CCC4)SC2)cc1Cl,10*,i,i,i,i,24%*,i,i
COC(=O)[C@H](Cc1ccccc1)[C@@H](C)OS(N)(=O)=O,i,i,i,i,i,·,·,·
CCC(=O)NCCc1nc2cc(NC(=O)c3ccco3)ccc2n1C,i,i,i,i,i,i,i,i
CC(=O)N1CCN(C(=O)COc2ccc(Br)cc2)CC1,i,i,i,i,i,·,·,·
COCCNC(=O)c1ccc2c3n(nc2c1)-c1ccc(C)cc1CO3,i,i,i,i,i,·,·,·
O=C(Nc1ccccc1)C1=C(c2ccccc2)S(=O)(=O)CCS1(=O)=O,23*,i,·,·,·,47%*,i,i
Cc1ccc(-c2cn(-c3ccccc3)c(SCC(N)=O)n2)cc1C,4.7*,i,i,i,i,9.5%*,i,i
SMILES,RGS4 block,RGS4 pot,MrgX1 allo act,MrgX1 ag,MrgX1 antagonist,RGS4 block valid,RGS4 uninduced,M3R basal Ca ctr
Cc1ccc(C)c(-c2cc(C(=O)Nc3sc(C)c(C)c3C(N)=O)c3ccccc3n2)c1,i,i,i,i,i,·,i,7.0%*
CN(C(=O)Cn1cccc1C1=NC(c2ccccc2)CO1)c1ccccc1 (stereo not given),i,i,i,i,i,·,·,·
COc1ccccc1-c1c(-c2ccc(O)cc2O)n[nH]c1C(F)(F)F,11*,i,i,i,i,40%*,33%*,i
CC(=O)/C(=C/c1ccccc1)C(=O)Nc1ccccc1C,28*,i,i,i,i,64%*,64%*,i
CCC(=O)Nc1ccc(S(=O)(=O)N2CCOCC2)cc1,i,i,i,i,i,·,·,·
N#CC1=C(N)C(C#N)(C#N)C2(C(=O)Nc3ccccc32)C2CCCC=C12 (stereo not given),5.4*,i,i,i,i,24%*,31%*,i
CC1CCCCN1S(=O)(=O)c1ccc(C(=O)Nc2nnc(-c3ccncc3)o2)cc1 (stereo not given),i,i,i,i,i,·,·,·
CSc1nc(N(C)CCO)c2sc3nc(-c4ccco4)c4c(c3c2n1)CCC4,4.9*,i,i,i,i,i,i,10%*
COc1ccc(Br)cc1CNC(=O)C1CCN(c2nnc(N3CCCC3=O)s2)CC1,i,i,i,i,i,·,·,·
O=C1/C(=C/c2cccc(Br)c2)SC(=S)N1CCC(=O)N(CCO)c1ccccc1,5.3*,i,i,i,i,16%*,34%*,i
Cc1ccc(C2CC(c3ccccc3OC(F)F)Nc3ncnn32)cc1 (stereo not given),i,i,i,i,i,·,i,i
CCOC(=O)CNc1nnc(SCC(=O)OCC)[nH]c1=O,i,i,i,i,i,·,i,i
CCC(C)Oc1ccc(/C=C/c2[nH]c(=O)[nH]c(=O)c2[N+](=O)[O-])cc1OC (stereo not given),5.6*,i,i,i,i,10%*,i,76%*
O=C(CNC(=O)c1cccs1)OCC(=O)c1ccccc1,i,i,i,i,i,·,·,·
O=C(C1=C(O)C(=O)N(Cc2ccco2)C1c1cccc(Cl)c1)c1ccco1 (stereo not given),i,i,i,i,i,i,i,i
